Here are results for 18 sequences from the EternaBench riboswitch data.

The test system of data set [1] is MS2 coat protein. The data set can be described thus: apparent Kd, MS2 coat protein; higher = weaker binding; RNA-MaP array; theophylline 2 mM where present. The method in brief:
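SNAP-549-labelled MS2 coat protein, doubled from 0.7 or 1.5 nM to 3 µM, was titrated over designs transcribed by stalled E. coli RNA polymerase on Illumina sequencing-chip clusters. Titrations were run without and then with constant ligand in 100 mM Tris-HCl pH 7.5, 80 mM KCl, 4 mM MgCl2, BSA, DTT, yeast tRNA and Tween-20. The apparent Kd is the median of filtered per-cluster fits to green signal normalised to red-channel RNA signal and control-cluster median Fmax.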

The test system of data set [2] is MS2 coat protein. The data set can be described thus: apparent Kd, MS2 coat protein; higher = weaker binding; RNA-MaP array. In outline:
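Designed RNAs were transcribed in place on an Illumina sequencing chip from sequenced DNA templates. At room temperature and with or without input ligand, they were incubated with fluorescently labeled MS2 coat protein from 1.5 nM to 3 μM, for 0.8–1.5 h at the lowest and 10–20 min at the highest concentrations. Apparent Kd is the median of the binding-curve fits made per cluster, with designs measured on fewer than 10 clusters excluded.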

Where [3] appears, read: designed as: OFF switch for theophylline, no ligand.
[4] abbreviates: ligand present: theophylline, designed as: OFF switch for theophylline.
The mark [5] stands for this setting: designed as: ON switch for theophylline, no ligand.
Where [6] appears, read: ligand present: theophylline, designed as: ON switch for theophylline.
[7] abbreviates: designed as: OFF switch for flavin mononucleotide, no ligand.
Setting [8] is: ligand present: flavin mononucleotide, designed as: OFF switch for flavin mononucleotide.
[9] abbreviates: designed as: ON switch for flavin mononucleotide, no ligand.
[10] abbreviates: ligand present: flavin mononucleotide, designed as: ON switch for flavin mononucleotide.

Turning to “AAACAUUGCUCAGAUACCAGACAUGAGGAUCACCCAUGUACCAAGGUAACCGAAAGGCAUGUCCCUUGGCAGCUGAGCAAUGAAA”, the “apparent Kd” value was determined as 13.7 nM in the data set with MS2 coat protein [1] (setting [3]) and 240 nM in the data set on MS2 coat protein [1] (setting [4]).

In the case of “ACAUGAGGAUCACCCAUGUCACGGCACGAUACCAGCUGAUCCGGUGGCCCUUGGCAGCGUCACGUUUGGUCCCGCGGAUGACACG”, the “apparent Kd” value in the data set with MS2 coat protein [1] (setting [5]) was 64.3 nM; in the data set with MS2 coat protein [1] (setting [6]), 60.4 nM.

Turning to “UGUACAUGAGGAUCACCCAUGUUACGCGAUACCAGACAUGAGAGUGUCCCUUGGCAGCGUGGAGCUGAUACGGCGGGAAGCCGGA”, the “apparent Kd” value in the data set on MS2 coat protein [1] (setting [5]) amounted to 43.7 nM; with MS2 coat protein [1] (setting [6]) it was 39.5 nM.

Consider “UCGUGUAUAUCGGAUACCAGUGAAAUCGAUACAUGAGGAUCACCCAUGUGAGAGGAUGUACACCCUUGGCAGCUGUAUAUAUCUA”, for which the results for the “apparent Kd” value in the data set on MS2 coat protein [1] (setting [5]) and in the data set with MS2 coat protein [1] (setting [6]) were 32.8 nM and 14.7 nM, respectively.

In the case of “UCGUGUAUAUCGGAUACCAGUGAAAUCGAUACAUGAGGAUCACCCAUGUGAGUUGAUGUACACCCUUGGCAGCUGUAUAUAUCUA”, the entries for the “apparent Kd” value in the data set on MS2 coat protein [1] (setting [5]) and with MS2 coat protein [1] (setting [6]) were 16.2 nM and 12.4 nM, respectively.

In the case of “AGACAUGUAGGAUAAUUGACUAUUACAGAUACCAGACUGUCUAAUGUCCCUUGGCAGCUGCAUUACAUGAGGAUCACCCAUGUUA”, the “apparent Kd” value stood at 22.6 nM in the data set with MS2 coat protein [1] (setting [3]) and 20.2 nM with MS2 coat protein [1] (setting [4]).

Turning to “UUUGAUAGGACAGAUACCAGCGUGUUAUAGAACAUGAGGAUCACCCAUGUAGUGAUCAAGCGCCCUUGGCAGCUGGUUUGUUAGG”, the results for the “apparent Kd” value in the data set on MS2 coat protein [1] (setting [5]) and in the data set on MS2 coat protein [1] (setting [6]) were 229 nM and 395 nM, respectively.

Regarding “AUCGUACCUGAGGAUACCAGCAUGUGAUCAUAACAUGAGGAUCACCCAUGUAAUCAGUGAUGCCCUUGGCAGCUUGGUCGGUACA”, the “apparent Kd” value in the data set on MS2 coat protein [1] (setting [5]) stood at 51.6 nM; in the data set on MS2 coat protein [1] (setting [6]), 26.4 nM.

In the case of “ACACACAUGAGGAUCACCCAUGUAAUAGAUACCAGUGACGCGGUGCACCCUUGGCAGCUGCUGCUGAGUGAUGGUUCCCUCGGAA”, the entries for the “apparent Kd” value in the data set with MS2 coat protein [1] (setting [3]) and in the data set with MS2 coat protein [1] (setting [4]) were 21.1 nM and 34.7 nM, respectively.

In the case of “UAUCUAACGAAGGAUACCAGUACAUGAGAGUACAUGAGGAUCACCCAUGUUAGAUACGGGUACCCUUGGCAGCCUCACCUACACC”, the “apparent Kd” value came to 56.8 nM in the data set on MS2 coat protein [2] (setting [5]) and 63.3 nM in the data set on MS2 coat protein [2] (setting [6]).

As to “UGGUCAGAUGUAAGGAUAUUCGCUCUAAUUUCUCAGAAGAAGGUACAUGAGGAUCACCCAUGUAAUAAAGAAAA”, the results for the “apparent Kd” value in the data set with MS2 coat protein [2] (setting [7]) and in the data set with MS2 coat protein [2] (setting [8]) were 9.38 nM and 19.6 nM, respectively.

As for “GGGUUAAAGCAGAAGGGUUACGGACAAAAUUAAACAGGAUAUGCCGUAAUACAUGAGGAUCACCCAUGUCAUACGUCAUCAGGG”, the “apparent Kd” value in the data set on MS2 coat protein [2] (setting [9]) stood at 18.9 nM; with MS2 coat protein [2] (setting [10]), 16 nM.

For “GAUACAUGAGGAUCACCCAUGUGGGAAAUUCAUCUCAUUAAGAAGGAUAUGCAUCUAAAACUGGAGCAGAAGGUCUGUAUCCCG”, the “apparent Kd” value with MS2 coat protein [2] (setting [7]) worked out at 87 nM; in the data set with MS2 coat protein [2] (setting [8]) it was 55.9 nM.

In the case of “CAUGCUAACAUGAGGAUCACCCAUGUUCCGGCGUAAACUGCACAGGAUAUCGAGAAUUUACAAGCCGAGAAGGGUGCGUAGCAU”, the entries for the “apparent Kd” value in the data set on MS2 coat protein [2] (setting [9]) and with MS2 coat protein [2] (setting [10]) were 195 nM and 71.7 nM, respectively.

As for “AGAGAGUCAGGAUAUAAAUAUAAAGAGAUAAAGCAAACAAUUUAGAAGGGACAUGAGGAUCACCCAUGUGAUAA”, the “apparent Kd” value was 13.6 nM in the data set on MS2 coat protein [2] (setting [7]) and 12.7 nM in the data set with MS2 coat protein [2] (setting [8]).

With “UCUCAGUGAGGAUAUCGAACAGACCUUUGUGUGCUAAUUUUCGAGAAGGCACAUGAGGAUCACCCAUGUGACUC”, the results for the “apparent Kd” value with MS2 coat protein [2] (setting [7]) and in the data set with MS2 coat protein [2] (setting [8]) were 54.6 nM and 49.7 nM, respectively.

On to “CUUACUCGUCUAGGAUAUCGAAUGCCAACAUGAGGAUCACCCAUGUGUGGGUUGAUCGUCUAGGCCGAGAAGGAGACUGCAAUC”, for which the “apparent Kd” value in the data set with MS2 coat protein [2] (setting [7]) is 8.88 nM; in the data set with MS2 coat protein [2] (setting [8]) it was 18.1 nM.

Turning to “UCAGGACAUGAGGAUCACCCAUGUUGUCAAACCAAAGGAUAUAGGCUGAUCGAAAGAGAACUAGAAGGUUGCGAUU”, the “apparent Kd” value in the data set with MS2 coat protein [2] (setting [9]) worked out at 20.1 nM; in the data set with MS2 coat protein [2] (setting [10]) it was 15.6 nM.

In general, apparent Kd refers to a dissociation constant that holds for the conditions of the assay.
